PubChem BioAssay AID493091 (Sanford-Burnham Center for Chemical Genomics, 2011)
Screen size: about 340,000 compounds; about 3,000 (0.88%) were called active. The list comes from a sample in which actives are over-represented; it also holds similar structures and randomly drawn compounds. Values without a mark were called inactive.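 The calls were made as follows: active = inhibition above about 50% at 20 µM (limit read from the data); inactive = the rest.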 Non-standard residues stand in square brackets, D forms with d. Residues, ends and D or L forms follow the SMILES beside them. ξ: configuration not given here. ξM = CSCCC(N)C(=O)O

Target: Carboxy-terminal domain RNA polymerase II polypeptide A small phosphatase 1 (Homo sapiens) (UniProt Q9GZU7)
Test: Scp-1 phosphatase inhibitors, primary screen, biochemical, colorimetric, uHTS (AID 493091);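 also: plate controls were DMSO wells with enzyme for no effect and wells lacking enzyme for full effect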
Settings: Recombinant Scp1, phosphopeptide, malachite green phosphate absorbance; at 20 µM; stronger effect = higher value
How it was run: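 Test system: SCP-1 catalytic domain; Buffer or medium: Acidic Tris acetate buffer with magnesium and detergent; Also added: Phosphorylated 17-residue peptide substrate; Compound: single 20 µM dose, 1% DMSO; Schedule: enzyme reaction 45 min at room temperature, colour 5 min, stabilisation 30 min; Signal: Phosphate-binding colour reagent, absorbance read at 630 nm.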

Carboxy-terminal domain RNA polymerase II polypeptide A small phosphatase 1 (Homo sapiens), sequence (Q9GZU7 76-261 limits assumed): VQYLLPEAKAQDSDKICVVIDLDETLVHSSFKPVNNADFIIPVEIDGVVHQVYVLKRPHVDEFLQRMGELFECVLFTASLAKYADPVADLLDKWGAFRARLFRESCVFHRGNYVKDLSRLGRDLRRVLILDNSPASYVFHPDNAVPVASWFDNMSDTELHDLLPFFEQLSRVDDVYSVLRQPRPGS

Compound	inhibition
COc1ccc(OC)c(NC(=O)CSc2nc(N)c(-c3ccccc3)c(=O)[nH]2)c1	3.19%
Cc1ccccc1C1CC(c2cccs2)=NN1S(C)(=O)=O (configuration not stated)	4.93%
Cc1ccc(CCCOC(=O)C[N+]2(C)CCCCC2)cc1	4.77%
Cc1ccc(SCC(=O)NC(=O)NCc2ccco2)c(C)c1	70% (active)
COc1ccc(/C(O)=C2/C(=O)C(=O)N(c3nc(C)c(C)s3)C2c2ccco2)cc1 (configuration not stated)	-0.42%
COC(=O)CNC(=O)C(CCSC)NC(C)=O (configuration not stated) (Ac-[ξM]-Gly-OMe)	50.3% (active)
CCCCNC(=O)CCn1nc(-c2ccc(Cl)cc2)ccc1=O	6.19%
Cc1[nH]c2ccccc2c1/C=N/NC(=O)CNC(=O)c1ccc2c(c1)OCO2	-5.09%
CC(=O)Nc1ccc(N2C(=O)CCC2=O)cc1C	75.8% (active)
Cc1c(CCO)c(=O)n(-c2ccccc2)n1S(=O)(=O)c1ccc(F)cc1	-6.22%
CCOC(=O)Cc1cc(=O)[nH]c(/N=C(\N)Nc2ccc(OC)cc2)n1	-0.71%
COC(=O)c1cc(OC)c(OC)cc1NC(=O)C1CCCO1 (configuration not stated)	-6.55%
O=C(NCCCc1ccccc1)C1CCC(CNc2c(N3CCCCC3)c(=O)c2=O)CC1 (configuration not stated)	-5.39%
Cc1c(Cl)cnc(NC(=O)COC(=O)c2ccc(S(=O)(=O)NCc3ccco3)cc2)c1Cl	61.6% (active)
COc1ccccc1CCC(=O)OCC(=O)N1CCN(S(=O)(=O)c2ccc(C)cc2C)CC1	-11.1%
CC1=NN(C(=O)CCCc2ccccc2)C(O)(C(F)(F)F)C1 (configuration not stated)	-2.98%
Cc1ccc(CCCOC(=O)C[N+]2(C)CCCC2)cc1	101% (active)
NC(=O)NC(=O)CSc1nc2cc([N+](=O)[O-])ccc2n1-c1cccc(C(F)(F)F)c1	62.8% (active)
COc1ccc(S(=O)(=O)N2CCN(C(=O)c3cc(C)oc3C)CC2)cc1	-8.28%
CSc1ccccc1NC(=O)c1cnc2sc(C)cn2c1=O	-3.98%
O=C(/C=C/c1cccc([N+](=O)[O-])c1)NCCSCc1ccco1	-5.27%
Cc1ccc(NC(=O)COc2coc(CN3CCc4ccccc4C3)cc2=O)cc1Cl	5.58%
Cc1ccc(C2(C)NC(=O)N(CC(=O)Nc3ccccc3C(=O)N3CCCCC3)C2=O)cc1 (configuration not stated)	65.5% (active)

Compound	inhibition
CCN(CC)c1ccc(C(=O)NNC(=O)CCc2nc3ccccc3c(=O)[nH]2)cc1	-4.7%
COC(=O)C[n+]1cccc2ccccc21	105% (active)
ON=C1/C(=N\O)CC2(C/C1=N/O)OCCO2	58% (active)
O=[N+]([O-])c1cc(S(=O)(=O)Nc2cccc(Cl)c2)ccc1N=Nc1c(O)[nH]c2ccccc12	52.2% (active)
Cn1c(=O)c2cc(S(=O)(=O)NCCC(=O)Nc3ccc(F)cc3F)ccc2n(C)c1=O	-3.26%
COc1ccc(C(=O)NC(=S)Nc2ccccc2N2CCN(S(C)(=O)=O)CC2)cc1OC	-10.7%
Cc1ccc(C(=O)Nc2nc(N)n(-c3ccccc3)n2)cc1	-3.84%
COc1ccc(Cl)cc1C=CC=Nc1ccc(S(N)(=O)=O)cc1	-0.31%
COc1ccc(CN2CCC(n3nccc3NC(=O)CCCc3ccccc3)CC2)cc1C	6.87%
CCOc1cc2[nH]c(=S)n(CCCN3CCCC3=O)c(=O)c2cc1OCC	-8.04%
COc1ccc(N2C(=O)C(CC(=O)Nc3ccc(F)cc3)N(CCc3cccs3)C2=O)cc1 (configuration not stated)	0.58%
CC(C)(CNC(=O)CNC(=O)C1CCCCC1)N1CCOCC1	-8.57%
O=C(N/N=C/c1ccc2c(c1)OCO2)C(=O)N1CCCC1	-6.72%
C=CCn1cnc2scc(-c3ccccc3)c2c1=O	-18.1%
CC(C)c1ccc(C(=O)NCCCc2ccccc2)cc1	-14.7%
COc1ccc(-c2ccc(CCC(=O)O)n2-c2ccc(O)cc2)cc1	-8.68%
CCCn1nc(C(=O)NNC(=O)CCOc2ccccc2OCC)c2ccccc2c1=O	-1.1%
CN(C(=O)CSc1nnc(-c2c[nH]c3ccccc23)o1)C1CCS(=O)(=O)C1 (configuration not stated)	-5.57%
CC(C)CCN1CCN=C1N(C)C	0.8%
COc1cc(SC)ccc1C(=O)NNC(=O)C1COc2ccccc2O1 (configuration not stated)	55.9% (active)
N=C1C(=O)OCC1c1ccccc1NC(=O)CN1CCCCC1 (configuration not stated)	-9.11%
O=C(COC(=O)c1cccnc1Cl)NC12CC3CC(CC(C3)C1)C2	-2.71%
CN(C)CCCN(C(=O)c1ccc(S(=O)(=O)N2CCCCCC2)cc1)c1nc2ccc(Br)cc2s1	11.7%

Compound	inhibition
Cc1onc(-c2c(F)cccc2Cl)c1C(=O)Nc1cccc(S(=O)(=O)N2CCCCC2)c1	-7.5%
CCOC(=O)C1CCCN(C(=O)c2ccc(CS(=O)(=O)c3ccc(Br)cc3)o2)C1 (configuration not stated)	5.99%
COc1ccc2[nH]c(=S)cc(C)c2c1	-4.32%
CCC(=O)Nc1ccccc1N1CCN(S(C)(=O)=O)CC1	53.6% (active)
O=C(Nc1cccc(F)c1)c1cc(-c2ccco2)nc2ccccc12	57.4% (active)
CC1=NN(C(=O)CCc2ccccc2O)C(O)(C(F)(F)F)C1 (configuration not stated)	63% (active)
Cc1ccc(C)c(NC(=S)NNC(=S)Nc2ccc(C(C)C)cc2)c1	3.22%
COc1ccc(N2CCN(C(=O)CSc3nnc4ncccn34)CC2)cc1	-6.4%
O=C(CSc1ccc(-c2ccco2)nn1)Nc1cccc(F)c1	-4.82%
C[C@H](CO)N1C[C@H](C)[C@@H](CN(C)S(=O)(=O)c2ccc(F)cc2)Oc2ccc(NC(=O)CCC(F)(F)F)cc2C1=O	-5.81%
COCCNC(=O)C(OC(=O)c1cccs1)c1ccc(F)cc1 (configuration not stated)	-8.1%
COc1cccc2sc(N(CCCN(C)C)C(=O)CCS(=O)(=O)c3ccccc3)nc12	8.55%
O=C(COC(=O)c1cnccn1)Nc1cccc2ccccc12	-9.56%
CCOC(=O)c1cccc(NC(=O)c2ccc(F)cc2F)c1	-7.13%
CC(Sc1nn(-c2ccc(Cl)cc2)c(=S)s1)C(=O)NCC1CCCO1 (configuration not stated)	-9%
Cc1nn2c(NCCN(C)C)c3c(nc2c1-c1ccccc1)CCC3	-10.7%
O=C(N/C(=C\c1ccc(F)cc1)C(=O)N1CCCCCC1)c1ccccc1	-0.73%
O=C(COC(=O)/C=C/c1ccc(Br)o1)Nc1cccc(S(=O)(=O)N2CCOCC2)c1	56% (active)
C=CCc1cccc(/C=N/NC(=O)COc2ccc(-n3cnnn3)cc2)c1O	-8.78%
Cc1nnc(CN(C)Cc2cn[nH]c2-c2ccc(-c3ccccc3)cc2)o1	-5.39%
COC(=O)c1ccccc1NC(=O)C1(S(=O)(=O)c2ccc(Cl)cc2)CC1	82.2% (active)
Cc1cc(C)nc(SCc2cn3c(C)cc(C)nc3n2)n1	-3.52%
Nn1cnnc1N/N=C/c1cc([N+](=O)[O-])c(Cl)cc1Cl	71.5% (active)

Compound	inhibition
O=c1c2ccccc2oc2nc(C3CCCCC3)n(Cc3ccco3)c(=O)c12	-2.2%
CCOc1ccc(OCC)c(NC(=O)CN(C)S(=O)(=O)c2cccc3nsnc23)c1	-5.95%
Cc1ccc(CNC(=O)Cn2cnc3c(NCc4ccccc4)ncnc32)o1	1.29%
Cc1ccc(NC(=O)CN2C(=O)NC(C)(c3ccc(Cl)cc3)C2=O)c(Br)c1 (configuration not stated)	-3.83%
COCCNC(=O)c1snc2ccc(Cl)cc12	-6.6%
CN(CC(=O)Nc1ccc(Cl)cc1)C(=O)CNC(=O)c1ccc2ccccc2c1	-10%
COc1ccc(OCc2cc(C(=O)NCC3(C)COC3)no2)c(Cl)c1	-1.65%
Cc1ccc(CNC(=O)C2CCCN2C(=O)NCc2ccccc2)cc1 (configuration not stated)	-7.83%
CC1CCCCC1NC(=O)c1cn(C)c2ccc(S(=O)(=O)N3CCOCC3)cc2c1=O (configuration not stated)	-8.17%
COc1ccc(OCC(=O)NNC(=O)c2ccc(-c3ccccc3)cc2)cc1	69.9% (active)
C[C@@H]1CN([C@@H](C)CO)C(=O)c2cccc(NS(=O)(=O)c3ccc(F)cc3)c2O[C@H]1CN(C)C(=O)NC1CCCCC1	-0.48%
Cc1ccc(-n2c(O)c(C=Nc3ccc(S(=O)(=O)Nc4ncccn4)cc3)c3ccccc3c2=O)cc1C	-12.6%
CCOc1cc(C2C(C(=O)OC(C)C)=C(C)NC3=C2C(=O)CCC3)cc([N+](=O)[O-])c1O (configuration not stated)	-7.32%
C[C@]1(C(=O)NCCc2c[nH]c3ccccc23)C=C[C@@H](Cc2ccccc2)N1C(=O)c1ccccc1	-5.17%
O=C(O)c1ccn(COc2ccc(Br)cc2)n1	-2.51%
O=C(Nc1cccc(Br)c1)C1CC(=O)N(C2CCCC2)C1 (configuration not stated)	-7.74%
Cc1c(CCC(=O)N[C@@H](CC(C)C)C(=O)O)c(=O)oc2c(C)c3oc4c(c3cc12)CCCC4	-2.45%
O=C(NNS(=O)(=O)c1ccc([N+](=O)[O-])cc1)C1CCCCC1	-6.14%
C=CCC(Nc1ccccc1)c1cccc(OC)c1OC (configuration not stated)	0.9%
COc1ccc(C(=O)COC(=O)CNC(=O)c2cccs2)cc1Br	-0.77%
COc1ccc(NC(=O)CN(C)C(=O)c2cc(-c3ccc(C)o3)nc3ccccc23)cc1	-3.85%
CCn1c(=O)n(CC)c2cc(N3CCCC3)c(NC(=O)c3ccccc3Br)cc21	-2.26%
CC(=O)OCCC(C)C	12.2%
